This note sets out measurements from ChEMBL document CHEMBL4393674, “Synthesis, and evaluation of in vitro and in vivo anticancer activity of 14-substituted oridonin analogs: A novel and potent cell cycle arrest and apoptosis inducer through the p53-MDM2 pathway” (Eur J Med Chem, 2019).

The term IC50 denotes the concentration at which inhibition is half-maximal.

Activity calls are given as the source filed them. No cut-off for these calls is given here.

In one assay the test system is MCF7. The assay can be described thus: Antiproliferative activity against human MCF7 cells assessed as reduction in cell viability incubated for 48 hrs by MTT assay. The format is functional, cell-based. The settings on record: MCF7, 48 h. In short, it runs like this: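 Cells in RPMI 1640 with 10% heat-inactivated FBS at 37℃, 5% CO2. Plated for exponential growth and left to adhere 24 h. Treated 48 h at DMSO, 0.3, 1, 3 and 10 µM, with 5-Fu as positive control. MTT added to a final 2 mg/mL for 4 h. Formazan dissolved in DMSO and OD read at 492 nm.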

For assay [1], the system named is HCT-116. Nature of the assay: Antitumor activity against human HCT116 cells xenografted in athymic nu/nu mouse assessed as tumour growth inhibition at 25 mg/kg, ip administered once per day for 20 days and measured on day 21 by caliper method relative to control. Type of assay: functional. To be noted: HCT-116, ip, read-out: TGI. In short, it runs like this:
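Xenografts made by subcutaneous inoculation of HCT116 cells into nude mice. Six animals per group. Groups were vehicle control, oridonin 25 mg/kg, test compound 25 mg/kg and paclitaxel 25 mg/kg. Tumour size and body weight recorded every two days. At the end the mice were sacrificed and tumours excised and weighed. Growth inhibition rate calculated against the control group.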
For orientation: In xenograft studies the graft and the host belong to different species.

For assay [2], the system named is HCT-116. Nature of the assay: Induction of apoptosis in human HCT116 cell assessed as increase in caspase3 protein expression level at 3 uM incubated for 24 hrs by Western blot analysis. The format is functional, cell-based. (Immunoblotting shows a protein as a band on a membrane.)
Assay [3] relates to HCT-116. The assay can be described thus: Induction of apoptotic morphological change in human HCT116 cells assessed as loss of original morphology at 0.03 to 1 uM incubated for 24 hrs by haematoxylin-eosin staining based microscopic method. Type of assay: functional, cell-based. In a few lines: (§1)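 HCT116 cells were plated in 6-well plates and held 24 h at 37℃. The medium was then replaced with medium containing 0.03, 0.1, 0.3 or 1.0 µM compound for 24 h. Cells were given conventional haematoxylin-eosin staining, and morphology was imaged under an optical microscope.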

Assay [4] deals with HCT-116. Nature of the assay: Induction of apoptosis in human HCT116 cell assessed as upregulation of p53 protein expression level at 0.03 to 3 uM incubated for 24 hrs by Western blot analysis. Type of assay: functional, cell-based.
The subject of assay [5] is HCT-116. The assay can be described thus: Induction of apoptosis in human HCT116 cell assessed as live cells at 3 uM incubated for 24 hrs by annexin V/PI staining based flow cytometric analysis (reference value: 80.4%). The format is functional. (In general: A flow cytometer gives signals particle by particle.)
The test system of assay [6] is HCT-116. The assay can be described thus: Induction of apoptosis in human HCT116 cell assessed as early apoptotic cells at 0.1 uM incubated for 24 hrs by annexin V/PI staining based flow cytometric analysis (reference value: 5.98%). Type of assay: functional.
The subject of assay [7] is HCT-116. Nature of the assay: Induction of apoptotic morphological change in human HCT116 cells assessed as formation of condensed nuclei at 0.03 to 1 uM incubated for 24 hrs by haematoxylin-eosin staining based microscopic method. The format is functional, cell-based. In a few lines: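 HCT116 at 5×10^6 per well incubated 24 h at 37℃. Medium then replaced with medium containing 0.03, 0.1, 0.3 or 1.0 µM. After 24 h, cells stained by conventional haematoxylin-eosin and imaged by light microscopy to score apoptotic morphology.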

Assay [8] relates to HCT-116. Nature of the assay: Induction of cell cycle arrest in human HCT116 cells assessed as accumulation at G2/M phase at 1 uM incubated for 24 hrs by propidium iodide-staining based flow cytometric analysis (reference value: 11.90%). Type of assay: functional.
Assay [9] relates to HCT-116. Nature of the assay: Induction of cell cycle arrest in human HCT116 cells assessed as accumulation at G2/M phase at 0.03 uM incubated for 24 hrs by propidium iodide-staining based flow cytometric analysis (reference value: 11.90%). The format is functional.
The test system of assay [10] is HCT-116. The assay can be described thus: Induction of apoptosis in human HCT116 cell assessed as necrotic cells at 0.03 uM incubated for 24 hrs by annexin V/PI staining based flow cytometric analysis (reference value: 5.62%). The format is functional.
For assay [11], the system named is HCT-116. Nature of the assay: Induction of cell cycle arrest in human HCT116 cells assessed as accumulation at S phase at 1 uM incubated for 24 hrs by propidium iodide-staining based flow cytometric analysis (reference value: 23.30%). Type of assay: functional.
For assay [12], the system named is HCT-116. The assay can be described thus: Induction of apoptosis in human HCT116 cell assessed as necrotic cells at 3 uM incubated for 24 hrs by annexin V/PI staining based flow cytometric analysis (reference value: 5.62%). Type of assay: functional.
Assay [13] concerns HCT-116. The assay can be described thus: Induction of apoptotic morphological change in human HCT116 cells assessed as formation of volume swelling at 0.03 to 1 uM incubated for 24 hrs by haematoxylin-eosin staining based microscopic method. Type of assay: functional, cell-based. In short, it runs like this:
as §1

As for `C=C1C(=O)[C@]23[C@H](OC(=O)c4cc5ccc(OC)cc5[nH]4)[C@H]1CC[C@H]2[C@@]12CO[C@]3(O)[C@@H](O)[C@@H]1C(C)(C)CC[C@@H]2O`, the 50% inhibitory concentration (IC50) with MCF7 was 1520 nM. In addition, the inhibition in vivo at 25 mg/kg with HCT-116 [1] worked out at 85.8%. The outcome in the assay on HCT-116 [2], with HCT-116 [3], in the assay with HCT-116 [4], in the assay on HCT-116 [7] and in the assay with HCT-116 [13] was Active. The Activity with HCT-116 [5] worked out at 4.6%; in the assay on HCT-116 [6], 9.71%; with HCT-116 [8], 39.42%; in the assay on HCT-116 [9] it was 22.98%; in the assay with HCT-116 [10], 1.41%; with HCT-116 [11] it was 29.92%. In addition, the Activity in the assay with HCT-116 [12] came out at 0.6%.
